From the EternaBench riboswitch data

Test system: MS2 coat protein
Assay: apparent Kd, MS2 coat protein; higher = weaker binding; RNA-MaP array
Procedure, shortened: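 Designed RNAs were transcribed on an Illumina sequencing chip from sequenced DNA templates. They were incubated at room temperature with fluorescently labeled MS2 coat protein at 1.5 nM to 3 μM, for 0.8–1.5 h at the lowest to 10–20 min at the highest concentrations, in Tris-HCl pH 7.5 buffer with KCl, MgCl2, BSA, DTT, tRNA and Tween20, with or without input ligand. Apparent Kd is the median of per-cluster binding-curve fits. Designs measured on fewer than 10 clusters were excluded.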

[1] = designed as: OFF switch for flavin mononucleotide, no ligand
[2] = ligand present: flavin mononucleotide, designed as: OFF switch for flavin mononucleotide
[3] = designed as: ON switch for flavin mononucleotide, no ligand
[4] = ligand present: flavin mononucleotide, designed as: ON switch for flavin mononucleotide
[5] = designed as: ON switch for tryptophan, no ligand
[6] = ligand present: tryptophan, designed as: ON switch for tryptophan
[7] = designed as: ON switch for theophylline, no ligand
[8] = ligand present: theophylline, designed as: ON switch for theophylline

Sequence | apparent Kd [1] | apparent Kd [2] | also measured
CCUCGAUUUUGAUACCGAUAUGUCUUUGAUACCAGCGCCAUAGUACGCCCUUGGCAGCAAGAAACAUGAGGAUCACCCAUGUUAA |  |  | apparent Kd (designed as: OFF switch for theophylline, no ligand): 16.7 nM; apparent Kd (ligand present: theophylline, designed as: OFF switch for theophylline): 49.8 nM
UAACGUACAAAAGGAUAUGCCAAUAGAAAGAUCUUACAAUAAACACAUGAGGAUCACCCAUGUAAGCAGAAGGUUUGGAAACAA | 12.4 nM | 10.2 nM | 
ACACAUGAGGAUCACCCAUGUCGACGUUAGGCUCGUCGCGGCAGAAGGUGUGGCAUGGACACCCACAAGGAUAUGCAUGGGACU |  |  | apparent Kd [3]: 174 nM; apparent Kd [4]: 119 nM
AGACAUGAGGAUCACCCAUGUCUCGGGAUGCGUAGCUUGCACAGAAGGCAUGACCGCAACGGUGAUGAGGAUAUGUCGUACCAA |  |  | apparent Kd [3]: 25.9 nM; apparent Kd [4]: 8.87 nM
AGAGUGAGAGGAUAUUUUGGCGUAGACAUGAGGAUCACCCAUGUGUCGUGGGCACUGCUGAAAGAAGGCUCAGCUC | 29.3 nM | 25.3 nM | 
AGCUCGGCAGGAUAUACAUGAGGAUCACCCAUGUUUGCAGGCGCGCCGGUAGACUUUUGUAGAAGGGCCGUAUA | 44.8 nM | 113 nM | 
GGCUGCGAUGGCGGAAAUUAUUUACAUAGGCGAGGACCGGUACGGCCGCCACUCGAACGUACAUGAGGAUCACCCAUGUGAUAAU |  |  | apparent Kd [5]: 71.8 nM; apparent Kd [6]: 26.5 nM
GCGACUUUUACCGAGGAUAUGUCGUGACACACAUGAGGAUCACCCAUGUUUCUAAGUCCUGGAAUACAGAAGGCGGUAUUAAUACA |  |  | apparent Kd [3]: 7.53 nM; apparent Kd [4]: 5.42 nM
GCACUAGAGCAAGGAUAUAUAUCGGAAUCUACAUGAGGAUCACCCAUGUGUGUGACUUCUCGCAGAUAGAAGGUGCUCGCUGAC | 433 nM | 206 nM | 
GCAUUAUUAUUAGAUACCAGUGUCGCAGGCGACAUGAGGAUCACCCAUGUAAAGUUACUCCACCCUUGGCAGCUAGUUCGACUAC |  |  | apparent Kd [7]: 103 nM; apparent Kd [8]: 26.3 nM
CGCCUACAUGAGGAUCACCCAUGUGAUGUUACGGUAGGAUAUAGAGCUGAGCCACUCUGCCUAGAAGGACCUAUAC |  |  | apparent Kd [3]: 68.8 nM; apparent Kd [4]: 37.3 nM
GCAUUAGAGGACACAUGAGGAUCACCCAUGUGCAUCAUCAGAUAGGAUAUCUUAACAGAAAUUUGAGAGAAGGAUCGUGUUCGG | 7.84 nM | 7.53 nM | 
CCGUUUGAUCAGAAGGAACCAGUCGAACCAUGUGACAGACAUGAGGAUCACCCAUGUUCGCGCGGUUAGGAUAUGACAGCUCAG | 13.2 nM | 64.5 nM | 
CUUUAUACAUGAGGAUAUUGGAAAACCGGCGUACAAGAAGGCAUGACAUGAGGAUCACCCAUGUAAAGAUAAAGACAAAGCUAA |  |  | apparent Kd [3]: 22.7 nM; apparent Kd [4]: 10.3 nM
UACUUGAAGUUGCAGGAUAUUUAGGAUCUAACAUGAGGAUCACCCAUGUUAUAUGAGAGACGUAUAAAGAAGGGCAGCGUGAUAGA |  |  | apparent Kd [3]: 9.4 nM; apparent Kd [4]: 5.9 nM
CGUAUGUGAGGAUAUCCGAAACUAUUUACCAAAUUAUAAGUGGAGAAGGCACAUGAGGAUCACCCAUGUGAUGG | 11.5 nM | 24.6 nM | 
GGCCCACAUGAGGAUCACCCAUGUGUGGAUACCAGCCUCAUUUAGGGCCCUUGGCAGCCAGAUAGUAACAAGUCCGAAACACAGA |  |  | apparent Kd [7]: 93.3 nM; apparent Kd [8]: 94.1 nM
AAUACAUGAGGAUCACCCAUGUUGACAUCAUGAGCCAACCUUAGAAGGACUUUAAUGACGCUCGAGUAGGAUAUAAGGCAAGUU |  |  | apparent Kd [3]: 13.7 nM; apparent Kd [4]: 12 nM
GUAUGGGCGUAACAUGAGGAUCACCCAUGUCCGAAUGCGAUGAGAAGGCCACAUAGUUGGCUGAUGGAGGAUAUCAAAGUAUAU | 97.9 nM | 70.8 nM | 
UGGACUUCAGGAUAUACAUGAGGAUCACCCAUGUAUACGUGUAUGAUCCCAGAAACAAGUAGAAGGGAAAGCCG | 5.71 nM | 5.65 nM | 
GUAACACUGUCAUCGCCGACAUGAGGAUCACCCAUGUGUAAGAGAAGGACCGAGACCGGGAAAUGGUAGGAUAUCUGUGGGUAG | 45.1 nM | 84.5 nM | 
CCUCACAUGAGGAUCACCCAUGUCUUUACACGAGGACCGGUACGGCCGCCACUCGUUCACAAAACAACCAGAAGUGAUGCCUACA |  |  | apparent Kd [5]: 140 nM; apparent Kd [6]: 169 nM
GACCCUACGGAGAAGGCACCUACAUGAGGAUCACCCAUGUUUGAUCGUUUGCCGGACGGCUUACGUGAGGAUAUCCAGGUACAG |  |  | apparent Kd [3]: 14.8 nM; apparent Kd [4]: 7.2 nM
AGUCGUUAACGGCGCAACACAUGAGGAUCACCCAUGUGCUAUGAGGAUAUCCGGGUGUACAAGCCGGAGAAGGCAUCGUUCUUU |  |  | apparent Kd [3]: 10.6 nM; apparent Kd [4]: 9.55 nM
CCUUCGUCGAAUGUGUAACAUGAGGAUCACCCAUGUAGUCUGGAGGAUAUCUAACACAGCUGAAAAGAGAAGGCCAGGUCUGCA | 26 nM | 48.6 nM | 
UUCUACUAGUGACACUACUAGACAUGAGGAUCACCCAUGUCAGAGGAUAUGGAAAGACAUUAUUACCAGAAGGCUGCCAAGGUA |  |  | apparent Kd [3]: 15.6 nM; apparent Kd [4]: 15 nM
GGGAUUCGUGUUAGGAUAUUGAGGUGUAUUCCCGACAAGAAGGAACAUGAGGAUCACCCAUGUUGGGAACUGUG | 33.9 nM | 62.6 nM | 

Sequence | apparent Kd [1] | apparent Kd [2] | also measured
ACUCGACAUGAGGAUCACCCAUGUCAGGAUAUCUGAGUGUGGCCUCCUACUAAACUAUAGAGAAGGGACAAUGG | 10.3 nM | 11 nM | 
UCCAAAUUCCAGAAGGCGUUUAAGCGAGGGUAGGGCGUGCAACAUGAGGAUCACCCAUGUAAUCACGAGGAUAUGGGAGGCACC | 7.65 nM | 8.34 nM | 
UAUACACAUCCACAUGAGGAUCACCCAUGUGUGCCUCGUUCCGAGGAUAUGGGCCACGAUGUUUCCCAGAAGGCGGUCGCUAUA | 15 nM | 12.7 nM | 
GGCGGGAAAUGAGGAUAUGGUAGUUGAGAAACGCCAGAAGGCAUUGGCAAGGCUAGAGACAUGAGGAUCACCCAUGUAAUCAUA |  |  | apparent Kd [3]: 8.35 nM; apparent Kd [4]: 7 nM
GGACUAUCAGGAUAUACAUGAGGAUCACCCAUGUACUUUAGGUAAUGGGACUACACCGGUAGAAGGGAUUAAAG | 116 nM | 84.8 nM | 
CCUCAAAGACAGAAGGAAGGUCCGCUACUAGCAGUAACAACAUGAGGAUCACCCAUGUCAAUACCUUAGGAUAUGUAAGAACGC |  |  | apparent Kd [3]: 71.2 nM; apparent Kd [4]: 16.5 nM
GAAGAAAAGUGAGGAUAUGGCAACCAGAUGACGCAAACAAUAAAACAUGAGGAUCACCCAUGUACCCAGAAGGCACCAAACAAA |  |  | apparent Kd [3]: 15.2 nM; apparent Kd [4]: 9.48 nM
CGAAGUAGUAGAGGAUAUGCUAGAGAUGGUUCUGCAGAAGGCUACCCUCUUGAUUAUAUUACAUGAGGAUCACCCAUGUUGGUU | 10.7 nM | 10.2 nM | 
UGGCGCUGUGCAGGAUAUAUCAAUUAGAACAGGGCGCAGGGUAGAAACAUGAGGAUCACCCAUGUAUAGAAGGGCACAGUAGGU | 53.1 nM | 49.7 nM | 
UUCACGUUAGGAUAUCGCGUCAGCACAGCCUGUAUGGCAAGCGAGAAGGAACAUGAGGAUCACCCAUGUCGGAC | 11.4 nM | 28.7 nM | 
AGAAAACAUGAGGAUCACCCAUGUAAGGAUAUACAAACUCCAGAAAUAAAAGGAUUAAGAAGAAGGUACAUAAA | 10.9 nM | 9.2 nM | 
AAGAGCAGAGGAUAUACAUAGGCAUCAGUUGAAGCAGCUGAACAUGAGGAUCACCCAUGUAGAAGGCUGACAAA | 5.43 nM | 7.29 nM | 
GCGCGCGGUGGCGGUCAACAUGAGGAUCACCCAUGUGUGAACAGAAGGCGCGUAUGCUACCAUGGCGAGGAUAUGUUGGGUCAG | 5.95 nM | 5.99 nM | 
CGCCACACAUGAUAAUCAUAACAUGAGGAUCACCCAUGUCAUAGAAGGUGCAUAUUUUAGAAUCGCAAGGAUAUAUGGACAAUU | 16.2 nM | 18.7 nM | 
UGUACAACAUGAGGAUCACCCAUGUGGCACCUCUGUCGAUUCGAGGAUAUCAGGUAAAGUGGCUGUGAGAAGGCGAAAGUUCCG | 65 nM | 50.3 nM | 
AAGAGACAUGAGGAUCACCCAUGUGUUGAUACCAGAAACACAAAGUUCCCUUGGCAGCAAAUCUGAGCGAAACGAUCUAGAGCGC |  |  | apparent Kd [7]: 48.4 nM; apparent Kd [8]: 74.5 nM
UAAAGAGAAGGAUAUACAGGAAGAAAAGCCUCACAAUCGUAACAUGAGGAUCACCCAUGUAGAAGGACUAACAA | 38.7 nM | 29.5 nM | 
CAUAAACCCUAGAAGGGCGCAUUAUGUAGAUUCGCAGGAUAUAGGAACGGGAUCGUGUAUACAACAUGAGGAUCACCCAUGUCA |  |  | apparent Kd [3]: 15.4 nM; apparent Kd [4]: 14.4 nM
GGACAUGAGGAUCACCCAUGUAGUGGAGGGCUCAGGCUCGCAAGAAGGUUAAGAAUAUAGUCAAUAAAGGAUAUUGAGGGCCGA | 21.7 nM | 19.2 nM | 
AUUAACUCAGCAGGAUAUCUCAGCGGACGUUGCAGAGAAGGGCUAUGCCUAUGUAGGCAACUCACAUGAGGAUCACCCAUGUAA |  |  | apparent Kd [3]: 38.8 nM; apparent Kd [4]: 19.1 nM
GGCCUUGUUGUUAUAGGACAUGAGGAUCACCCAUGUAUAUGUAAGGAUAUGAAUCGUAAGACGCAUCAGAAGGUACAGUACUGG | 122 nM | 55.8 nM | 
AGGAAGACGAUGGAUACCAGACAACCAGGGAACAUGAGGAUCACCCAUGUGAUUGAAAGGGUCCCUUGGCAGCCAGAAGCCGUUG |  |  | apparent Kd [7]: 88.3 nM; apparent Kd [8]: 119 nM
AUACGUGCAGGAUAUUAUUCGAGCCACAUGAGGAUCACCCAUGUUAAUUCUUCAUGUAUCUAAGAAGGGCAGUGAA | 9.07 nM | 9.67 nM | 
AAGGGCGCAGUAGGAUAUCAAUGUUUGACGGCGUGAGAAGGACUGCCCUAUUUUCAGACAUGAGGAUCACCCAUGUGCGUAAGA |  |  | apparent Kd [3]: 9.4 nM; apparent Kd [4]: 6.41 nM
ACAAAAUAGCUAGGAUAUCGUACGAAUUGACAUUUUUAGCAAACAUGAGGAUCACCCAUGUCCUACGAGAAGGAGCUUAUGAAG | 14.3 nM | 7.55 nM | 
GUUUACAAUGUCAGGAUAUCACAGCGUACAAAUGUUGAGAAGGGACAUGAGGAUCACCCAUGUACACACCUCUU | 8.04 nM | 9.29 nM | 
CACGAACAUGAGGAUCACCCAUGUCAGGAUAUCGUGCUAAUCCCAUAAUCGGCGCGCACGAGAAGGGACCAGGG | 12.7 nM | 19.6 nM | 
